How the values were obtained:
[1] = test system: E. coli strains containing WT and mutant IMPDH; assay: Growth of engineered E. coli strains with WT or mutant IMPDH; format: cell-based, Escherichia coli
How it was run: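 E. coli strains carrying WT or mutant IMPDH (guaB) were precultured overnight to saturation in M9 + 1 mM IPTG + 2 g/L glucose. They were diluted 100-fold into M9 salts with 300 mg/L thiamine, 1 mM IPTG and the carbon source; for coumarate, 1 g/L with or without 5 mg/L guanosine (~18 μM). Triplicate cultures were read at OD600 in a plate reader, growth rates were curve-fitted, and standard deviation was taken over three biological replicates.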

EcIMPDH/WT = EcIMPDH/WT (Escherichia coli, UniProt P0ADG7); assay: biochemical; format: biochemical
EcIMPDH/D243G = EcIMPDH/D243G (Escherichia coli, UniProt P0ADG7, D243G); assay: biochemical; format: biochemical
AbIMPDH = AbIMPDH (Acinetobacter baumannii, UniProt D0CF46); assay: biochemical; format: biochemical

EcIMPDH/D243G, sequence (P0ADG7 whole entry D243G): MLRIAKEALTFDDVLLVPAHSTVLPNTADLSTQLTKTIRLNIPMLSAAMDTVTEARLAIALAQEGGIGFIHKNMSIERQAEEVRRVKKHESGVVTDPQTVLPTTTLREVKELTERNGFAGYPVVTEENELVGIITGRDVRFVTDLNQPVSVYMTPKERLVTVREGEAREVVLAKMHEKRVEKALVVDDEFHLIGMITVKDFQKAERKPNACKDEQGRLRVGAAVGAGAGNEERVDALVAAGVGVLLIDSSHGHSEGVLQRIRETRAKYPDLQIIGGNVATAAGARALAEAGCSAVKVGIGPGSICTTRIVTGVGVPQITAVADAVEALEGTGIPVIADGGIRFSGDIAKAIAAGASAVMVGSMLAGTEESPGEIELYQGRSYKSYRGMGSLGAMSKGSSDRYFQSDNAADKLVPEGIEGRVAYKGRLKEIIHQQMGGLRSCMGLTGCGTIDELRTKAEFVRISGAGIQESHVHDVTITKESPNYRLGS
EcIMPDH/WT, sequence (P0ADG7 whole entry): as the sequence (P0ADG7 whole entry D243G) above, with G243D counted along it

For `Nc1nc2c(ncn2[C@@H]2O[C@H](CO)[C@@H](O)[C@H]2O)c(=O)[nH]1` [guanosine], the “Effect of added guanosine on inhibition by 4-hydroxybenzaldehyde” value ([1]; strain JME129 (wild-type guaB), growth with glucose (Figure S6)) was “relieved inhibition” and the “Effect of added guanosine on growth with coumarate” value ([1]; strain with wild-type IMPDH, 1 g/L coumarate, 5 mg/L guanosine) was “increased growth with coumarate”.

With `O=Cc1ccc(O)cc1` [4-hydroxybenzaldehyde] the Ki (EcIMPDH/WT; Ki,app(4HB), EcIMPDH/WT, 20 nM enzyme, 12 μM IMP, 500 μM NAD+, pH 7.0) was 320 ± 30 µM, the “Inhibition mechanism with respect to IMP” value (EcIMPDH/WT; wild type EcIMPDH) was “uncompetitive inhibitor” and the “Inhibition mechanism with respect to NAD+” value (EcIMPDH/WT; wild type EcIMPDH) was “noncompetitive (mixed) inhibitor”. The “Inhibition mechanism with respect to IMP” value (EcIMPDH/D243G; D243G EcIMPDH) was “uncompetitive inhibitor”, the “Inhibition mechanism with respect to NAD+” value (EcIMPDH/D243G; D243G EcIMPDH) was “noncompetitive (mixed) inhibitor” and the Ki (EcIMPDH/D243G; Ki,app(4HB), EcIMPDH/D243G, 20 nM enzyme, 12 μM IMP, 500 μM NAD+, pH 7.0) was 1250 ± 50 µM. It also gave a Ki (AbIMPDH) of 720 ± 30 µM.

`NC(=O)c1ccc[n+]([C@@H]2O[C@H](COP(=O)([O-])OP(=O)(O)OC[C@H]3O[C@@H](n4cnc5c(N)ncnc54)[C@H](O)[C@@H]3O)[C@@H](O)[C@H]2O)c1` [NAD] was tested, and the “Kii(NAD)” value (EcIMPDH/WT; EcIMPDH/WT, substrate inhibition by NAD, fixed 1.2 mM IMP) was 4300 ± 530 µM, the Km (EcIMPDH/WT; read-out: Km(NAD), EcIMPDH/WT, fixed 1.2 mM IMP, 50 nM enzyme) was 210 ± 20 µM and the “Kii(NAD)” value (EcIMPDH/D243G; EcIMPDH/D243G, substrate inhibition by NAD, fixed 1.2 mM IMP) was 3500 ± 690 µM. For the same compound, the Km (EcIMPDH/D243G; read-out: Km(NAD), EcIMPDH/D243G, fixed 1.2 mM IMP, 50 nM enzyme) was 210 ± 40 µM, the “Kii(NAD)” value (AbIMPDH; AbIMPDH, substrate inhibition by NAD, fixed 1.2 mM IMP) was 10600 ± 1100 µM and the Km (AbIMPDH; read-out: Km(NAD), AbIMPDH, fixed 1.2 mM IMP, 50 nM enzyme) was 208 ± 17 µM.

From publication PMC6904512 (Molecular microbiology, 2019)
